Source: ChEMBL document CHEMBL5715938, “The protein kinase Cbeta-selective inhibitor, Enzastaurin (LY317615.HCl), suppresses signaling through the AKT pathway, induces apoptosis, and suppresses growth of human colon cancer and glioblastoma xenografts” (Cancer Res, 2005)
Active and inactive are the calls of the source. The rule behind the calls is not given here.

What was measured:
[1] = target: Protein kinase C alpha type (Homo sapiens) (UniProt P17252); test: Inhibition of PKCalpha (unknown origin) at 1 micromol/L relative to control; conditions: dose 1.0 µmol/L
Summary of the method: (§1)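 Commercial kinase profiler panel run to the provider's protocol, with the compound tested at 1 µmol/L. Activity is expressed as percent of kinase activity without compound.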

[2] = target: Inhibitor of nuclear factor kappa-B kinase subunit beta (Homo sapiens) (UniProt O14920); test: Inhibition of IKKbeta (unknown origin) at 1 micromol/L relative to control; conditions: dose 1.0 µmol/L
Summary of the method: (§2)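 Upstate Kinase Profiler panel at 1 μmol/L drug, run per provider; data expressed as percent of kinase activity without drug.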

RXF 393 = test: Antiproliferative activity against human RXF 393 cells assessed as reduction in cell growth upto 10 uM measured after 6 days by propidium iodide staining based analysis; assay type: functional; conditions: time 6.0 day
Summary of the method: (§3)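 ATCC-sourced lines grown without antibiotics; 1,000 cells/well in 1% FBS medium, refed ±drug on days 1 and 4 over a 6-day course. On day 7, propidium iodide (10 μg/mL in D-PBS) read after 30 min for nonviable cells, plate frozen at -80°C 2 h, thawed and reread; proliferative index = postfreeze minus prefreeze signal.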

HCT-116 [3] = test: Antitumor activity against human HCT-116 cells xenografted in athymic nude mouse assessed as reduction in GSK3beta phosphorylation at serine 9 residue at 75 mg/kg, po administered twice daily measured after 12 hrs by Western blotting analysis; assay type: functional, organism-based
BT-549 = test: Antiproliferative activity against human BT-549 cells assessed as reduction in cell growth upto 10 uM measured after 6 days by propidium iodide staining based analysis; assay type: functional; conditions: time 6.0 day; summary of the method: as §3
U-87 MG = test: Antitumor activity against human U-87 MG cells xenografted in athymic nude mouse assessed as reduction in tumor growth at 75 mg/kg, po administered twice daily measured after 21 days; assay type: functional, organism-based; conditions: U-87MG ATCC, time 21.0 day
Summary of the method: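 Female athymic nude mice, 6–8 weeks, 5 million cells s.c. flank in 1:1 serum-free medium/matrigel; at group mean 100 mm³, 75 mg/kg by gavage twice daily in 10% acacia for 21 days, n = 9/group, vehicle controls; caliper volume A²×B×0.536; two-way repeated measures analysis.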

[4] = target: Protein kinase C gamma type (Homo sapiens, UniProt P05129); test: Inhibition of recombinant human PKCgamma using myelin basic protein as substrate incubated for 60 mins in presence of […] and ATP by microbeta scintillation counter analysis
Summary of the method: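 Radiometric filter-plate assay with recombinant human PKCγ (128 pmol/L) phosphorylating myelin basic protein (0.25 mg/mL). Buffer: 90 mmol/L HEPES pH 7.5, 5 mmol/L MgCl2, 100 µmol/L CaCl2, phosphatidylserine, diacylglycerol, 0.001% Triton X-100, 4% DMSO, 30 µmol/L ATP plus 32P-ATP. Enzyme added to start; ran 60 min at room temperature; H3PO4 quench; phosphocellulose capture. IC50 from a three-variable logistic fit to a 10-point series, 1–2,000 nmol/L.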

HCT-116 [5] = test: Induction of apoptosis in human HCT-116 cells assessed as increase in apoptotic cells in sub-G0-G1 fraction at 0.3 to 4 micromol/L incubated for 72 hrs by TUNEL staining based analysis; assay type: functional, cell-based; conditions: dose 0.3-4 µmol/L
[6] = Antitumor activity against human HCT116 cells implanted in athymic nude mouse assessed as reduction in GSK3beta phosphorylation at serine 9 residue at 75 mg/kg, po administered twice daily measured after 2 to 4 hrs by ELISA method relative to control; design: scale not given: the % may be the effect or the level left; conditions: time 2-4 hrs
[7] = Plasma concentration in athymic nude mouse xenografted with human HCT-116 cells at 75 mg/kg, po administered twice daily measured after 30 mins by LC-MS analysis; assay type: ADME, organism-based
Summary of the method: (§4)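 Female athymic nude mice, 6–8 weeks old, received 5 million HCT116 cells s.c. in the flank in 1:1 serum-free medium and matrigel (n = 9 per group). Dosing began at a group mean tumor volume of 100 mm³: 75 mg/kg twice daily by gavage, suspended in 10% acacia in water. Plasma was taken on days 1 and 21 at 0.5–12 h post-dose and measured by LC-MS/MS.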

[8] = target: Dual specificity mitogen-activated protein kinase kinase 6 (Homo sapiens) (UniProt P52564); test: Inhibition of MKK6 (unknown origin) at 1 micromol/L relative to control; conditions: dose 1.0 µmol/L; summary of the method: as §1
Chain of Dual specificity mitogen-activated protein kinase kinase 6 (Homo sapiens) (P52564 whole entry): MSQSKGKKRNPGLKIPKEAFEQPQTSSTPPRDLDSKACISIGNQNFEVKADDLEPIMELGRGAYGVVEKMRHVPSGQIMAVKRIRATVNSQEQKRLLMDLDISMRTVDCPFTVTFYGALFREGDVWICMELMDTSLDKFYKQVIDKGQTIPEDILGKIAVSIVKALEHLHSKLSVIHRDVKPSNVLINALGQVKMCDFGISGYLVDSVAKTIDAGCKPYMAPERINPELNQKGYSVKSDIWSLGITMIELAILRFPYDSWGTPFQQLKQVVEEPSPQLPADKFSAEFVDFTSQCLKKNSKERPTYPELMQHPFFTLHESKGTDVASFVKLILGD

[9] = target: Serine/threonine-protein kinase N2 (Homo sapiens) (UniProt Q16513); test: Inhibition of PRK2 (unknown origin) at 1 micromol/L relative to control; conditions: dose 1.0 µmol/L; summary of the method: as §1
HCT-116 [10] = test: Induction of apoptosis in human HCT-116 cells assessed as increase in apoptotic cells incubated for 72 hrs by TUNEL staining based analysis (reference value: 2%); assay type: functional; conditions: dose 4 µmol/L, at 4 µM
[11] = target: Protein kinase C zeta type (Homo sapiens) (UniProt Q05513); test: Inhibition of PKCzeta (unknown origin) at 1 micromol/L relative to control; conditions: dose 1.0 µmol/L; summary of the method: as §1
Chain of Protein kinase C zeta type (Homo sapiens) (Q05513 whole entry): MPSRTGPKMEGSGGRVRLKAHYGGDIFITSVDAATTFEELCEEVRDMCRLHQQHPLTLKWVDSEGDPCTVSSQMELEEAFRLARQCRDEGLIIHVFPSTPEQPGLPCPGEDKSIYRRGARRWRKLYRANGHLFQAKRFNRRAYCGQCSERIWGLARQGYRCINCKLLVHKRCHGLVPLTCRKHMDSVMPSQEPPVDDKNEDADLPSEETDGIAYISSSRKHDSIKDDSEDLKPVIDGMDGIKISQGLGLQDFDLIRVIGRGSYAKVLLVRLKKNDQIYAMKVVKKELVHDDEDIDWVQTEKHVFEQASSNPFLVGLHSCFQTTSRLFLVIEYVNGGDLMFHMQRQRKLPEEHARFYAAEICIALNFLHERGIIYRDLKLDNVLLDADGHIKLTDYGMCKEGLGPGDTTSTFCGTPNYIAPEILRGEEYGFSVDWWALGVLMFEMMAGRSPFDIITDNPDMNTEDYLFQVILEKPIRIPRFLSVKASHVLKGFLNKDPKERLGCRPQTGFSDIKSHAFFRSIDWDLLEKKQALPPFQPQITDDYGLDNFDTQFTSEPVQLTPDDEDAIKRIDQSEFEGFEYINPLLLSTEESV

[12] = target: Mitogen-activated protein kinase 12 (Homo sapiens) (UniProt P53778); test: Inhibition of SAPK3 (unknown origin) at 1 micromol/L relative to control; conditions: dose 1.0 µmol/L; summary of the method: as §1
Chain of Mitogen-activated protein kinase 12 (Homo sapiens) (P53778 whole entry): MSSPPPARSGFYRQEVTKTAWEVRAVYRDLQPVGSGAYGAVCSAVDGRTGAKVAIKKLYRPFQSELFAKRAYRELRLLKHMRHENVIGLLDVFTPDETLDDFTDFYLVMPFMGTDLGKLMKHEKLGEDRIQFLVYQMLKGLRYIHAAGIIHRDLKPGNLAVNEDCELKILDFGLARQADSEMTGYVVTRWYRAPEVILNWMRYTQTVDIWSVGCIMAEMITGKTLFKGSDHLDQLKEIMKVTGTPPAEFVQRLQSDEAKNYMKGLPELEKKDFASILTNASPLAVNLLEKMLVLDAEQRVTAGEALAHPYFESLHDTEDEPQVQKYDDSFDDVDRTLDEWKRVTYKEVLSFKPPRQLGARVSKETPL

K562 = test: Antiproliferative activity against human K562 cells assessed as reduction in cell growth upto 10 uM measured after 6 days by propidium iodide staining based analysis; assay type: functional; conditions: time 6.0 day; summary of the method: as §3
SK-OV-3 = test: Antiproliferative activity against human SK-OV-3 cells assessed as reduction in cell growth upto 10 uM measured after 6 days by propidium iodide staining based analysis; assay type: functional; conditions: time 6.0 day; summary of the method: as §3
HOP-62 = test: Antiproliferative activity against human HOP-62 cells assessed as reduction in cell growth upto 10 uM measured after 6 days by propidium iodide staining based analysis; assay type: functional; conditions: time 6.0 day; summary of the method: as §3
NCI-H460 = test: Antiproliferative activity against human NCI-H460 cells assessed as reduction in cell growth upto 10 uM measured after 6 days by propidium iodide staining based analysis; assay type: functional; conditions: time 6.0 day; summary of the method: as §3
[13] = Plasma concentration in athymic nude mouse xenografted with human HCT-116 cells at 75 mg/kg, po administered twice daily measured after 1 hr by LC-MS analysis; assay type: ADME, organism-based; summary of the method: as §4
786-0 = test: Antiproliferative activity against human 786-0 cells assessed as reduction in cell growth upto 10 uM measured after 6 days by propidium iodide staining based analysis; assay type: functional; conditions: time 6.0 day; summary of the method: as §3
[14] = target: Protein kinase C epsilon type (Homo sapiens) (UniProt Q02156); test: Inhibition of PKCepsilon (unknown origin) at 1 micromol/L relative to control; conditions: dose 1.0 µmol/L; summary of the method: as §1
[15] = target: Fibroblast growth factor receptor 3 (Homo sapiens) (UniProt P22607); test: Inhibition of FGFR3 (unknown origin) at 1 micromol/L relative to control; conditions: dose 1.0 µmol/L; summary of the method: as §2
Chain of Fibroblast growth factor receptor 3 (Homo sapiens) (P22607 23-806 limits assumed): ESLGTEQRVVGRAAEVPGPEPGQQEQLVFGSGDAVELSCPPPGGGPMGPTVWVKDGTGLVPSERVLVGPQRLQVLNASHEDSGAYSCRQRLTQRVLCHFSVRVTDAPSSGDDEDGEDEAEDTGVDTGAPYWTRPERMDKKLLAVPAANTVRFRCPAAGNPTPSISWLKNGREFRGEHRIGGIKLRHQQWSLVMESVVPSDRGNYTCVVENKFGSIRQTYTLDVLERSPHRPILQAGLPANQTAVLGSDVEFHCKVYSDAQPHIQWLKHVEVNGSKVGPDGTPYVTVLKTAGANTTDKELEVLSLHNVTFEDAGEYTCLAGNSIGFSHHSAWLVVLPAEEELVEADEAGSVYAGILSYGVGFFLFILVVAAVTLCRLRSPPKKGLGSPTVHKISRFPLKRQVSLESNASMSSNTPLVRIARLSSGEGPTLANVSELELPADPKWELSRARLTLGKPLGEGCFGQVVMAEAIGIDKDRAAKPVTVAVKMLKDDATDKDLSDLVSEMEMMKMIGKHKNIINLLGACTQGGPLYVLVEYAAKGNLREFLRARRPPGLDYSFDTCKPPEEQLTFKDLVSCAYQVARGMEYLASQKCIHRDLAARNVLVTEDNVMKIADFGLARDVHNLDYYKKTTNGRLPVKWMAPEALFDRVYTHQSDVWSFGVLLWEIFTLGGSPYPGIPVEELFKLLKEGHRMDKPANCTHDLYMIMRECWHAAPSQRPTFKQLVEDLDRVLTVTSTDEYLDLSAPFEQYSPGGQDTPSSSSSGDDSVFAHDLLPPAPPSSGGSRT

[16] = target: Serine/threonine-protein kinase AKT (Homo sapiens) (UniProt P31751+Q9Y243+P31749); test: Inhibition of AKT phosphorylation at Thr308 residue in human HCT-116 cells at 1 micromol/L upto 4 hrs by Western blotting analysis; assay type: cell-based; conditions: dose 1.0 µmol/L
Chain of Serine/threonine-protein kinase AKT (Homo sapiens) (P31749 whole entry, looked up): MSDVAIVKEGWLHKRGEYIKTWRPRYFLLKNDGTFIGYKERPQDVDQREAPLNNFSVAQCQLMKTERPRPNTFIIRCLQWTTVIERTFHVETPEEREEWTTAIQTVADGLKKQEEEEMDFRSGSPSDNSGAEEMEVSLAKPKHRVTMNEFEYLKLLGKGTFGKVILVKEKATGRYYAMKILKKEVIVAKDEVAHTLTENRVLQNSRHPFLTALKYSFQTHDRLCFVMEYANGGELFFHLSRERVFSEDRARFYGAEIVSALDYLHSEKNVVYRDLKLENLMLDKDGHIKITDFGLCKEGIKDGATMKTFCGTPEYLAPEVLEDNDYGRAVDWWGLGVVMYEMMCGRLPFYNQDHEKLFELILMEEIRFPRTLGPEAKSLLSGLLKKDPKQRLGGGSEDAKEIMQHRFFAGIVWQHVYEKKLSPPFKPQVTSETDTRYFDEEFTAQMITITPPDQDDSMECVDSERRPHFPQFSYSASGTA
Chain of Serine/threonine-protein kinase AKT (Homo sapiens) (P31751 whole entry, looked up): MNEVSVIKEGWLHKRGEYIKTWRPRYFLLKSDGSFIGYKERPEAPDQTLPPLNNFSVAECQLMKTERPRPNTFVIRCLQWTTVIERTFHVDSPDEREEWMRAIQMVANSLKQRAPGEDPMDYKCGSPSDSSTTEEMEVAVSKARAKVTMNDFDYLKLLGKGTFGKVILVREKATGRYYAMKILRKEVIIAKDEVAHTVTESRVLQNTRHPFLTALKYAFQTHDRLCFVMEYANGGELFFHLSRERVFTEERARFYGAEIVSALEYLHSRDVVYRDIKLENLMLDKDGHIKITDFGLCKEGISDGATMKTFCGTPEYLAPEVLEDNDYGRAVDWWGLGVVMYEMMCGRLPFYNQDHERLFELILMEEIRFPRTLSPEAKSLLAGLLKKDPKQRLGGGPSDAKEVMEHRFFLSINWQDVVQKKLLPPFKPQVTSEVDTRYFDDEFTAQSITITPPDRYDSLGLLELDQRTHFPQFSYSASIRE
Chain of Serine/threonine-protein kinase AKT (Homo sapiens) (Q9Y243 whole entry, looked up): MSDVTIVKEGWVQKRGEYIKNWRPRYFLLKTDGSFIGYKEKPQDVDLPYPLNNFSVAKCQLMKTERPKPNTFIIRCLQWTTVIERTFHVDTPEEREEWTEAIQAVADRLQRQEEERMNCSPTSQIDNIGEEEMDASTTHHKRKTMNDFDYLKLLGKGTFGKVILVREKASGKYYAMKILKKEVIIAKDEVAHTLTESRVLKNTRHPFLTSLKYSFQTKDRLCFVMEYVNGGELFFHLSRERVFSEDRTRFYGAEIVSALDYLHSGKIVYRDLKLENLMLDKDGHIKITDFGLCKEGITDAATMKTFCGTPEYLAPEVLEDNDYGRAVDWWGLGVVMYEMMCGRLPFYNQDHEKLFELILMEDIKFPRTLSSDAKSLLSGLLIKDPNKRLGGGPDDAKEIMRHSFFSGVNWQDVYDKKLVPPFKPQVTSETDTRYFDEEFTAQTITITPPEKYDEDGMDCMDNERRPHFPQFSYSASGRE
Summary of the method: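 Cultured tumor cells treated with 1 μmol/L drug; lysates in cell extraction buffer with protease inhibitors, western blotted with phospho-specific antibodies (pGSK3β Ser9, pAKT Thr308, phospho-ERK) alongside total GSK3β/AKT.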

[17] = target: Proto-oncogene tyrosine-protein kinase Src (Homo sapiens) (UniProt P12931); test: Inhibition of c-SRC (unknown origin) at 1 micromol/L relative to control; conditions: dose 1.0 µmol/L; summary of the method: as §1
Chain of Proto-oncogene tyrosine-protein kinase Src (Homo sapiens) (P12931 2-536 limits assumed): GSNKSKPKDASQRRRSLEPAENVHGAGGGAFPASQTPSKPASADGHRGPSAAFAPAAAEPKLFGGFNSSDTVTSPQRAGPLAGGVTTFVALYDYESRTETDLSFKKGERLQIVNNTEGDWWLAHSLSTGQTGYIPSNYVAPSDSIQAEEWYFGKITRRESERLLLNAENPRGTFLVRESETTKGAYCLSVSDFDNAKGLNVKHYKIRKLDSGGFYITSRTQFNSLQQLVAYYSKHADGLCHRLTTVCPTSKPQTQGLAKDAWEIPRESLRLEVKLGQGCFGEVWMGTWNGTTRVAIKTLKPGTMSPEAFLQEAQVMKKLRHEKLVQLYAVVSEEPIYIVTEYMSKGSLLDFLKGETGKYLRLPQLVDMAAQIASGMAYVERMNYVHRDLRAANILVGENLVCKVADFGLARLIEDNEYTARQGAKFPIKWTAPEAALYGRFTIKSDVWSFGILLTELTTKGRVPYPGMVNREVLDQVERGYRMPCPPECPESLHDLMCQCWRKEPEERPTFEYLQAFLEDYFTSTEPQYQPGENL

MOLT-4 = test: Antiproliferative activity against human MOLT-4 cells assessed as reduction in cell growth upto 10 uM measured after 6 days by propidium iodide staining based analysis; assay type: functional; conditions: time 6.0 day; summary of the method: as §3

Cl.Cn1cc(C2=C(c3cn(C4CCN(Cc5ccccn5)CC4)c4ccccc34)C(=O)NC2=O)c2ccccc21 [ENZASTAURIN HYDROCHLORIDE]
% control activity [1]: 23% | % control activity [2]: 116% | Activity (RXF 393): inactive | Activity (HCT-116 [3]): inactive | Activity (BT-549): inactive | Activity (U-87 MG): Active | IC50 [4]: 83 nM | Activity (HCT-116 [5]): Active | Activity [6]: >60% | concentration at 0.5 h [7]: ~2000 nM | % control activity [8]: 99% | % control activity [9]: 88% | Activity (HCT-116 [10]): >50% | % control activity [11]: 47% | % control activity [12]: 88% | Activity (K562): Active | Activity (SK-OV-3): inactive | Activity (HOP-62): inactive | Activity (NCI-H460): inactive | concentration at 1 h [13]: 3000 nM | Activity (786-0): inactive | % control activity [14]: 9% | % control activity [15]: 82% | inhibition [16]: Active | % control activity [17]: 101% | Activity (MOLT-4): Active
